The structures appear in SMILES notation.

In data set [1] the test system is Mus musculus. In words: Antinociceptive activity against acetic acid-induced writhing response in iv dosed CD1 mouse after 20 mins. The format is functional. The method, boiled down:
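CD1 mice received the compound intravenously at doses of 4 to 25 before the acetic acid-induced abdominal constriction (writhing) test. Writhing inhibition was scored 20 min after dosing and ED₅₀ was taken from the dose-response. A separate arm was pretreated with the delta-selective antagonist naltrindole.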

Data set [2] deals with Rattus norvegicus. The data set can be described thus: Antihyperalgesic activity against carrageenan-induced inflammatory hyperalgesia in iv dosed Sprague-Dawley rat after 30 mins. The format is functional. The method, boiled down: (§1)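 Sprague-Dawley rats with carrageenan-induced inflammatory hyperalgesia received the compound intravenously across a dose range of 3 to 30. Antinociceptive reversal was measured 30 min after dosing.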

The test system of data set [3] is Rattus norvegicus. The data set can be described thus: Antihyperalgesic activity against carrageenan-induced inflammatory hyperalgesia in Sprague-Dawley rat at 30 umol/kg, iv after 30 mins. The format is functional. The method, boiled down:
as §1

Data set [4] has as its system Mus musculus. In words: Toxicity in CD1 mouse assessed convulsant activity at 4 to 25 umol/kg, iv after 20 mins. The format is organism-based. As to conditions: in vivo. The method, boiled down:
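CD1 mice were watched for convulsions during the acetic acid writhing experiment, at the intravenous doses used there (4 to 25) and 20 min after dosing.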

The subject of data set [5] is Rattus norvegicus. The data set can be described thus: Toxicity in Sprague-Dawley rat assessed convulsant activity at 3 to 30 umol/kg, iv after 30 mins. As to conditions: in vivo, 0.5 h. It is filed as organism-based. The method, boiled down: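 Sprague-Dawley rats were watched for convulsions during the carrageenan hyperalgesia experiment, at the intravenous doses used there (3 to 30) and 30 min after dosing.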

For data set [6], the system named is Rattus norvegicus. In words: Toxicity in Sprague-Dawley rat assessed hyperactivity at above 30 umol/kg, iv after 30 mins. The following applies: in vivo, 0.5 h. It is filed as organism-based.
Data set [7] relates to Mus musculus. The data set can be described thus: Toxicity in CD1 mouse assessed hyperactivity at above 30 umol/kg, iv after 20 mins. It is filed as organism-based. As to conditions: in vivo.
Data set [8] in a line: Bioavailability in rat. It is filed as ADME, organism-based. The following applies: in vivo.
Data set [9] is described as follows: Half life in rat. It is filed as ADME, organism-based. As to conditions: in vivo.

In the case of `CN1CC[C@]23c4c5ccc(O)c4O[C@H]2[C@@H](O)C=C[C@H]3[C@H]1C5` [MORPHINE], the Activity with Mus musculus [1] came out at 1.5 µmol/kg; in the data set with Rattus norvegicus [2] it was 3.1 µmol/kg.
By bioavailability is commonly meant the share of a dose that reaches the circulation, judged against a reference dose that is usually intravenous. A lower bioavailability goes with poor availability. By half-life is commonly meant the time needed for the level to fall by half in the phase considered. Higher therefore signals slow loss. Broadly, the ED50 is the dose that gives a 50% effect, or the effect in half of the subjects. The low end stands for greater potency, the high end for weaker potency. In the case of `CCN(CC)C(=O)c1ccc(N(c2cccc(O)c2)C2CCN(CCc3ccccc3)CC2)cc1`, the Activity in the data set on Rattus norvegicus [3] is 60%; in the data set with Mus musculus [4] it was “Non-toxic”; in the data set with Rattus norvegicus [5], “Non-toxic”; in the data set with Rattus norvegicus [6] it was “Non-toxic”; in the data set with Mus musculus [7], “Non-toxic”; in the data set with Rattus norvegicus [2], “Dose-dependent effect”. This compound had a bioavailability in data set [8] of 25%. The same compound showed a half-life in data set [9] of 48 min. The same compound returned an ED50 in the data set on Rattus norvegicus [2] (Rattus norvegicus, Sprague-Dawley, iv, 0.5 h) of 17.5 µmol/kg.

The record behind these values is ChEMBL document CHEMBL1156083, “N,N-Diethyl-4-[(3-hydroxyphenyl)(piperidin-4-yl)amino] benzamide derivatives: the development of diaryl amino piperidines as potent delta opioid receptor agonists with in vivo anti-nociceptive activity in rodent models” (Bioorg Med Chem Lett, 2009).
